Screens: PubChem BioAssay, The Scripps Research Institute Molecular Screening Center
mABHD4 FP: ABHD4 inhibitors, primary screen, biochemical, fluorescence polarization, mouse; inhibition, % at 8.92 µM; 370,000 compounds, 0.54% hits; purified mABHD4, FP-Rh probe fluorescence polarization; (Lyso)-N-acylphosphatidylethanolamine lipase (Mus musculus), Q8VD66;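 active means inhibition exceeding the mean over every tested compound plus 3 SD, cut at about 30% in these data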;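 further: 0% = plate median of compound wells and 100% = S159A mutant with DMSO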
Target sequence (Q8VD66 whole entry, looked up): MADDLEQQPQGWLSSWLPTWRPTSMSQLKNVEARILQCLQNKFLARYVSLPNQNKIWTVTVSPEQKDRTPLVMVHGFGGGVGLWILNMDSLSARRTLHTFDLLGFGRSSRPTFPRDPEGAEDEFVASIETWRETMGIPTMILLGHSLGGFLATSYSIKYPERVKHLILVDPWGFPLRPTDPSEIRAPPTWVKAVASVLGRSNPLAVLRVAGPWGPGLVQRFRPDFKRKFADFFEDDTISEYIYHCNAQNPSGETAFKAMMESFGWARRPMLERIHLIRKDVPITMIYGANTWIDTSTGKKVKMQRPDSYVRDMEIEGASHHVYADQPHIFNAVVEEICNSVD
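Assay system: Wild-type mouse ABHD4 protein | Medium: HEPES pH 7.0 buffer, 150 mM NaCl, 0.01% Pluronic F-127 | Incubation: Enzyme–compound pre-incubation 45 min, then probe 60 min, both 25 °C | Technique: Fluorescence polarization with parallel and perpendicular emission, 525/598 nm | Evaluation: % inhibition of FP-Rh probe binding versus controls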
HTRA1 inhibitor: HTRA1 serine protease inhibitors, primary screen, biochemical, fluorescence polarization, HTS; 340,000 compounds, 0.5% hits; Q92743; recombinant HTRA1, FP-rhodamine activity-based probe; inhibition, % at 5.96 µM; in the data active means inhibition above about 36%;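 further: 0% = enzyme with DMSO and 100% = wells lacking enzyme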
Tn6 DDE FP: inhibitors of Tn6 peptide binding to fibrin DD(E), primary screen, biochemical, fluorescence polarization, human fibrin, Tn6 probe; Fibrinogen beta chain (Homo sapiens), P02675; Fibrin DD(E) TRITC-Tn6 fluorescence polarization displacement; inhibition, % at 8.3 µM; 370,000 compounds, 0.21% hits;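 active means inhibition above a per-campaign cutoff: mean of compounds within control limits plus 3 SD, cut at about 15% in these data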;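 further: 0% = median of all compound wells on the plate and 100% = blocking peptide control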
Tn7 DDE FP: inhibitors of Tn7 peptide binding to fibrin DD(E), primary screen, biochemical, fluorescence polarization, human fibrin, Tn7 probe; Fibrinogen beta chain (Homo sapiens), P02675; FP displacement of FITC-Tn7 peptide from fibrin DD(E); 0% = median of compound wells per plate; inhibition, % at 8.3 µM; 370,000 compounds, 0.13% hits; AID 720508, 2013;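 active means inhibition above the mean of compounds falling within the control limits plus 3 SD of them, cut at about 14% in these data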;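 further: 0% = plate median of compound wells and 100% = 10 µM Aha-Tn7 peptide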
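Test system – human fibrin DD(E) · Times – 10 min preincubation, 3 h with tracer, room temperature · Detection – fluorescence polarization of the labelled Tn7 tracer · Measure – percent inhibition normalized to high-control wells · Benchmarks – high control wells with 10 µM unlabelled Aha-Tn7 peptide (full inhibition) · Repeats – singlicate testing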
TCR-CD3 inh: inhibitors of human TCR-CD3 interaction, primary screen, biochemical, fluorescence, TAMRA-labeled TCR probe | 360,000 compounds, 0.37% hits | inhibition, % at 9.4 µM | AID 651800, 2012; in the data active means inhibition above about 19%;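 further: recombinant mutant TCR 2C K166C tagged with TAMRA read by polarization; 0% = receptor in buffer alone and 100% = receptor with positive control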
SIAE inh: human SIAE inhibitors, primary screen, biochemical, fluorescence polarization, FP-Rh probe, 1536-well HTS | AID 1053197, 2014 | Sialate O-acetylesterase (Homo sapiens), Q9HAT2 | 370,000 compounds, 0.69% hits | SIAE FP-Rh probe binding | inhibition, % at 9.66 µM;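 active means inhibition above a cutoff: mean of compounds within the control limits plus 3 SD of those, cut at about 17% in these data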;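 further: 0% = plate median of compound wells and 100% = probe without SIAE protein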
Target sequence (Q9HAT2 whole entry, looked up): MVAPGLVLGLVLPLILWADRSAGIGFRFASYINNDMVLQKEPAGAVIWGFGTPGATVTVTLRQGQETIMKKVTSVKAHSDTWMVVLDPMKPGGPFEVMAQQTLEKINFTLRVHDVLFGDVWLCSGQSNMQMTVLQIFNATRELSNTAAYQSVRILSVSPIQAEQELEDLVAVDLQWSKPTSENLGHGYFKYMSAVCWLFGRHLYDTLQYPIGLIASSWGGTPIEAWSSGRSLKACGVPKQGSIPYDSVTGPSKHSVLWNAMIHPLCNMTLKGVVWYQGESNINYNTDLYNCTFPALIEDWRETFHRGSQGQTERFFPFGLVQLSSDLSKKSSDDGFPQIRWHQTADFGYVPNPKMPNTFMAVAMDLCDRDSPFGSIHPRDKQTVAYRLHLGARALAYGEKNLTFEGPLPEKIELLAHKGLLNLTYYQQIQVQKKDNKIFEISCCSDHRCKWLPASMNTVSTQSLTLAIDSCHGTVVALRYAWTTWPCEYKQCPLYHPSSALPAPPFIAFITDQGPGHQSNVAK
Tn7 DDE conf: inhibitors of Tn7 peptide binding to fibrin DD(E), confirmation, biochemical, fluorescence polarization, human fibrin, Tn7 probe; AID 720628, 2013; FP displacement of TRITC-Tn7 peptide from DD(E); 0% set at plate's compound-well median; shares compounds with Tn7 DDE FP; 460 compounds, 5% hits; inhibition, % at 8.3 µM;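 active means inhibition above the campaign cutoff, the mean of compounds within control limits plus 3 SD, cut at about 14% in these data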;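 further: 100% = median FP of high control wells holding Aha-Tn7 inhibitor peptide; displacers lower polarization since freed probe rises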
DDE Tn7 FP ctr: counter-screen hit for Tn7 peptide-fibrin DD(E) binding disruption; TRITC-Tn7 probe displacement, fluorescence polarization; 460 compounds, 3% hits; inhibition, % at 8.3 µM; shares compounds with Tn7 DDE FP;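 active means inhibition above the cutoff, the mean of compounds lying between the control bounds plus 3 SD of those compounds, cut at about 17% in these data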;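 further: 0% = median of compound sample wells and 100% = excess unlabeled Aha-Tn7 peptide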
Tn6 DDE ctr: counter-screen hit for Tn6 peptide-fibrin DD(E) binding disruption; AID 720621; TRITC-Tn6 fluorescence polarization displacement; 0% = median of compound wells, not DMSO; 680 compounds, 2% hits; inhibition, % at 8.3 µM; shares compounds with Tn6 DDE FP;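 active means inhibition above the mean of test compounds lying between the control limits plus 3 SD of those, cut at about 14% in these data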;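 further: 0% = median of compound wells and 100% = wells with Aha-Tn7 blocking peptide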
DDE Tn6 confirm: inhibitors of Tn6 peptide binding to fibrin DD(E), confirmation, biochemical, fluorescence polarization, human fibrin, Tn6 probe; FP displacement of TRITC-Tn6 peptide from DD(E); 0% = per-plate median of test wells; 680 compounds, 10% hits; inhibition, % at 8.3 µM; shares compounds with Tn6 DDE FP;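 active means inhibition above the mean of compounds lying within the control limits plus 3 SD, cut at about 16% in these data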;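 further: 100% = high control wells holding a competing inhibitor peptide at 10 µM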
mABHD4 conf: ABHD4 inhibitors, retest, confirmation, biochemical, fluorescence polarization, mouse; AID 720658, 2013; shares compounds with mABHD4 FP; purified mABHD4, FP-Rh probe fluorescence polarization; 1,800 compounds, 55% hits; inhibition, % at 8.92 µM;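 active means mean inhibition across replicates above the hit cutoff set in the primary screen, cut at about 30% in these data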;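 further: 0% = wild-type ABHD4 with DMSO and 100% = catalytically dead S159A mutant with DMSO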
SIAE inh conf: human SIAE inhibitors, retest, confirmation, biochemical, fluorescence polarization, FP-Rh probe, triplicate | shares compounds with SIAE inh | SIAE FP-Rh activity-based probe | inhibition, % at 9.66 µM | 2,300 compounds, 13% hits | AID 1117263, 2014;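 active means mean inhibition of the replicates above the hit cutoff set in the primary screen, cut at about 17% in these data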;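 further: 0% = SIAE with DMSO and probe and 100% = probe without SIAE; inhibitors lower polarization as more probe stays unbound to SIAE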
Active calls of the source: *; . = not tested or not shown. Only some compounds are listed: those with a hit (about 1.8% of all), similar ones and a draw of the others.

SMILES | mABHD4 FP | HTRA1 inhibitor | Tn6 DDE FP | Tn7 DDE FP | TCR-CD3 inh | SIAE inh | Tn7 DDE conf | DDE Tn7 FP ctr | others
Cc1ccc(Cl)cc1NC(=O)COC(=O)Cn1cnc2c1c(=O)n(C)c(=O)n2C | -7.8 | 5.2 | 17.0* | 0.7 | -4.8 | 5.5 | . | . | Tn6 DDE ctr=10.1;DDE Tn6 confirm=4.8
O=S1(=O)C=CCN1Cc1cn(Cc2ccc(Cl)cc2)nn1 | 2.3 | . | -2.9 | -2.5 | . | -0.8 | . | .
CCN(CC)CCCNc1ccc2ncn3c4ccc(O)cc4c(=O)c1c23 | 12.8 | 9.8 | 3.5 | 40.0* | 1.4 | 1.6 | 12.8 | -3.6
COc1ccc(/C=N/c2c(-c3ccco3)nc3ccccn23)cc1OC | 44.2* | 26.3 | -4.9 | 14.9* | 4.9 | 24.9* | 8.0 | 3.3 | mABHD4 conf=3.3;SIAE inh conf=7.0
CCN(CC(=O)Nc1c(F)cccc1F)C(=O)c1n[nH]c2ccccc12 | -0.3 | 1.4 | -1.1 | 6.0 | 4.4 | 2.9 | . | .
CC(C)CCN1C(=O)c2cccc3c(N)ccc(c23)C1=O | 50.1* | 14.2 | 8.0 | 48.6* | -2.3 | 14.3 | 8.2 | -1.0 | mABHD4 conf=61.6*
Cc1occc1C(=O)Nc1cccc(Cl)c1Cl | -14.4 | -4.5 | -6.7 | -5.4 | -2.5 | -8.6 | . | .
Cc1ccccc1NC(=O)COc1coc(CN2CCCc3ccccc32)cc1=O | 4.0 | -0.1 | 1.8 | 15.0* | -6.9 | 2.4 | 1.1 | -4.3
COc1cccc(CN2C(=O)[C@@H]3Cc4c([nH]c5ccccc45)C(C)(C)N3C2=O)c1 | -11.6 | -84.9 | 0.2 | -6.2 | -1.3 | 1.3 | . | .
O=C(c1cccc(S(=O)(=O)Nc2ccc(F)cc2)c1)N1CCOCC1 | -2.2 | -2.3 | 4.5 | -4.4 | -0.2 | 2.0 | . | .
CC(C)(C)n1nnnc1C(c1cc2ccccc2o1)N1CCN(C(=O)OCc2ccccc2)CC1 (stereo not drawn) | 0.6 | . | 1.6 | -6.2 | -0.7 | -4.8 | . | .
COc1cccc(NC(=O)c2cc3ccccc3cc2OC)c1 | -15.1 | -39.7 | 15.3* | -1.6 | 3.8 | -10.3 | . | . | Tn6 DDE ctr=6.1;DDE Tn6 confirm=-3.0
CN(C)c1ccc(/C=N/NC(=O)c2ccc(CN3CCOCC3)cc2)cc1Br | -2.7 | . | -2.7 | 14.2* | -4.9 | 5.6 | 0.4 | 0.9
C[C@H](CO)N1C[C@H](C)[C@@H](CN(C)Cc2ccc(C(=O)O)cc2)Oc2ncc(Br)cc2C1=O | 2.8 | -2.7 | -2.1 | 1.2 | 7.3 | 1.8 | . | .
COc1ccc(N2C(=O)CSC2c2cccc(OC)c2OC)cc1 (stereo not drawn) | 6.0 | -0.2 | -4.4 | 13.9* | 7.3 | 23.3* | -2.0 | -8.7 | SIAE inh conf=-7.5
O=C(Nc1ccccc1)N1CCN(Cc2ccc3c(c2)OCO3)CC1 | 10.7 | -1.0 | -0.7 | -3.2 | -4.3 | 2.8 | . | .
O=C(COC(=O)/C=C/c1ccco1)Nc1ncc(C(F)(F)F)cc1Cl | 15.0 | 5.0 | 15.9* | 0.7 | 11.7 | 1.5 | . | . | Tn6 DDE ctr=-7.5;DDE Tn6 confirm=-7.0
CCCNC(=O)Nc1ccsc1C(=O)OC | -1.5 | -2.3 | 15.3* | 4.7 | 10.4 | -1.3 | . | . | Tn6 DDE ctr=3.6;DDE Tn6 confirm=1.8
Cc1cc2nc3c(=O)n(CCc4ccccc4)c(=O)[nH]c3nc2cc1N | 54.6* | 34.9 | -4.6 | 22.8* | 2.8 | 10.2 | 6.8 | 4.8 | mABHD4 conf=19.6
CCCCNC(=O)C[C@H]1C(=O)N(Cc2ccc(OC)cc2)C2=CCCCC[C@@]21C(=O)OC | 1.6 | . | -0.2 | -4.5 | . | -0.4 | . | .
CCOc1ccc(NC(=O)C2C3C=CC4(O3)C2C(=O)N(Cc2cccnc2)C4C(=O)NC2CCCCC2)cc1 (stereo not drawn) | . | 7.0 | . | . | . | . | . | .
Cc1cc(N/N=C/c2ccco2)c2ccccc2n1 | 5.0 | -6.0 | 17.0* | 6.2 | 1.4 | -2.3 | . | . | Tn6 DDE ctr=0.7;DDE Tn6 confirm=-0.3
C/C=C/C(=O)N1CC2(CC(c3cccc(NC(=O)/C(C)=C/C)c3)=NO2)C[C@H]1C(N)=O (stereo partly drawn) | 2.5 | -2.0 | 16.9* | 10.2 | 0.8 | 4.5 | . | . | Tn6 DDE ctr=-0.7;DDE Tn6 confirm=2.5
COc1ccc(Nc2c(-c3cc4ccccc4o3)nc3nc(C)cc(C)n23)cc1 | 3.8 | . | -5.7 | 3.2 | -4.9 | 5.2 | . | .
COc1ccc(NC(=O)Cn2c(=O)cnc3ccccc32)cc1S(=O)(=O)N1CCCCC1 | -1.8 | 6.6 | 27.1* | -2.6 | 0.9 | -1.3 | . | . | Tn6 DDE ctr=3.9;DDE Tn6 confirm=3.1
O=C(Cn1cc(C(=O)C(=O)N2CCOCC2)c2ccccc21)Nc1cccc(C(F)(F)F)c1 | -5.1 | -21.8 | -8.5 | 8.1 | 4.2 | -2.2 | . | .
Cn1c(NCCc2ccccc2)cc(=O)n(C)c1=O | -0.5 | 0.3 | -2.7 | 3.7 | -8.8 | 3.7 | . | .
COc1ccc(N=Nc2nc3ccc(Br)cc3n2C)cc1 | 5.7 | 12.5 | 5.9 | 55.5* | 13.0 | 18.3* | 1.8 | -0.3 | SIAE inh conf=0.2
Cc1oc2ccc(O)cc2c1C(=O)c1ccc([N+](=O)[O-])cc1 | 7.6 | -2.4 | -5.3 | -2.1 | 3.7 | 2.9 | . | .
CC(=O)Nc1ccc(NC(=O)N2CCCCC2)cc1 | -7.4 | 1.0 | 1.5 | -1.6 | -3.0 | 0.5 | . | .
